ChEMBL document CHEMBL1687794, “Phenotypic and biochemical comparison of the carbapenem-hydrolyzing activities of five plasmid-borne AmpC β-lactamases” (2010)
Converted amounts (≈) assume the structure as drawn.

Assays:
[1] = Activity of Beta-lactamase FOX-1
Procedure, shortened: (§1)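 Enzyme source: AmpC genes cloned without native promoter under lacZ control, expressed in E. coli TOP10, purified (FOX-1 by two Q-Sepharose steps, bis-Tris pH 6.8 then Tris-HCl pH 9). Hydrolysis monitored spectrophotometrically at 30°C in 100 mM sodium phosphate pH 7.0 with cephaloridine, ertapenem, imipenem or meropenem. kcat from initial rates at saturating substrate ([S] = 100 × Km).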

[2] = Activity of Beta-lactamase DHA-1; procedure, shortened: as §1
[3] = Activity of Beta-lactamase ACT-1; procedure, shortened: as §1
[4] = Ratio of Kcat to Km for Beta-lactamase FOX-1
Procedure, shortened: (§2)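 Purified TOP10-expressed AmpC enzymes, assayed spectrophotometrically at 30°C, 100 mM sodium phosphate pH 7.0. Cephaloridine Km and kcat from initial rates via Eadie-Hofstee linearization. For imipenem, Ki replaced Km, measured against cephaloridine as reporter substrate. kcat from initial rates at saturating substrate ([S] = 100 × Km) using undiluted enzyme extract. Efficiency taken as kcat/Km.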

[5] = Ratio of Kcat to Km for Beta-lactamase ACC-1; procedure, shortened: as §2
[6] = Ratio of Kcat to Km for Beta-lactamase AmpC-B2; procedure, shortened: as §2
[7] = Ratio of Kcat to Km for Beta-lactamase DHA-1; procedure, shortened: as §2
[8] = Ratio of Kcat to Km for Beta-lactamase CMY-2; procedure, shortened: as §2
[9] = Ratio of Kcat to Km for Beta-lactamase ACT-1; procedure, shortened: as §2
[10] = Activity of Beta-lactamase ACC-1
Procedure, shortened: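 ACC-1 cloned without its native promoter behind the lacZ promoter, expressed in E. coli TOP10 and purified. Ki, Km and kcat measured by UV spectrophotometry at 30°C in 100 mM sodium phosphate pH 7.0. Cephaloridine Km/kcat from initial rates by Eadie-Hofstee analysis. Imipenem Ki measured against cephaloridine reporter substrate; kcat from initial rates at [S] = 100 × Km.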

[11] = Activity of Beta-lactamase AmpC-B2; procedure, shortened: as §1
[12] = Activity of Beta-lactamase CMY-2; procedure, shortened: as §1
Escherichia coli [13] = experiment: Antimicrobial activity against Escherichia coli TOP10 transformed with Escherichia coli ECB2 plasmid carrying CMY-2 by agar dilution method; type: functional
Procedure, shortened: (§3)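 Agar dilution MICs on Mueller-Hinton agar, 10^4 CFU per spot, read by CLSI guidelines. Strains are wild-type E. coli TOP10, with or without a cloned ampC gene (native promoter removed, lacZ promoter-driven). Antibiotics tested: cefoxitin, cefuroxime, cefotaxime, ceftazidime, cefepime, imipenem, ertapenem, meropenem.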

Escherichia coli [14] = experiment: Antimicrobial activity against OmpC/OmpF porin deficient Escherichia coli HB4 by agar dilution method; type: functional
Procedure, shortened: (§4)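 Agar dilution on Mueller-Hinton agar, inoculum 10^4 CFU per spot, interpreted per CLSI. Host is E. coli HB4, which lacks OmpC and OmpF, with or without a cloned ampC gene under the lacZ promoter. Panel: cefoxitin, cefuroxime, cefotaxime, ceftazidime, cefepime, imipenem, ertapenem, meropenem.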

Escherichia coli [15] = experiment: Antimicrobial activity against OmpC/OmpF porin deficient Escherichia coli HB4 transformed with Escherichia coli EC-6 plasmid carrying AmpC-B2 by agar dilution method; type: functional; procedure, shortened: as §4
Escherichia coli [16] = experiment: Antimicrobial activity against OmpC/OmpF porin deficient Escherichia coli HB4 transformed with Escherichia coli ECB-1 plasmid carrying ACC-1 by agar dilution method; type: functional; procedure, shortened: as §4
Escherichia coli [17] = experiment: Antimicrobial activity against OmpC/OmpF porin deficient Escherichia coli HB4 transformed with Escherichia coli pGLK-1 plasmid carrying FOX-1 by agar dilution method; type: functional; procedure, shortened: as §4
Escherichia coli [18] = experiment: Antimicrobial activity against OmpC/OmpF porin deficient Escherichia coli HB4 transformed with Escherichia coli DH10B plasmid carrying DHA-1 by agar dilution method; type: functional; procedure, shortened: as §4
Escherichia coli [19] = experiment: Antimicrobial activity against OmpC/OmpF porin deficient Escherichia coli HB4 transformed with Enterobacter asburiae CIP 105006 plasmid carrying ACT-1 by agar dilution method; type: functional; procedure, shortened: as §4
Escherichia coli [20] = experiment: Antimicrobial activity against Escherichia coli TOP10 transformed with Escherichia coli EC-6 plasmid carrying AmpC-B2 by agar dilution method; type: functional; procedure, shortened: as §3
Escherichia coli [21] = experiment: Antimicrobial activity against Escherichia coli TOP10 transformed with Escherichia coli ECB-1 plasmid carrying ACC-1 by agar dilution method; type: functional; procedure, shortened: as §3
Escherichia coli [22] = experiment: Antimicrobial activity against Escherichia coli TOP10 transformed with Escherichia coli DH10B plasmid carrying DHA-1 by agar dilution method; type: functional; procedure, shortened: as §3
Escherichia coli [23] = experiment: Antimicrobial activity against Escherichia coli TOP10 transformed with Enterobacter asburiae CIP 105006 plasmid carrying ACT-1 by agar dilution method; type: functional; procedure, shortened: as §3
Escherichia coli [24] = experiment: Antimicrobial activity against Escherichia coli TOP10 by agar dilution method
Escherichia coli [25] = experiment: Antimicrobial activity against OmpC/OmpF porin deficient Escherichia coli HB4 transformed with Escherichia coli ECB2 plasmid carrying CMY-2 by agar dilution method; type: functional; procedure, shortened: as §4
Escherichia coli [26] = experiment: Antimicrobial activity against Escherichia coli TOP10 transformed with Escherichia coli pGLK-1 plasmid carrying FOX-1 by agar dilution method; type: functional; procedure, shortened: as §3

SMILES | MIC (Escherichia coli [13]) [µg/mL] | MIC (Escherichia coli [14]) [µg/mL] | MIC (Escherichia coli [15]) [µg/mL] | MIC (Escherichia coli [16]) [µg/mL] | MIC (Escherichia coli [17]) [µg/mL] | MIC (Escherichia coli [18]) [µg/mL] | MIC (Escherichia coli [19]) [µg/mL] | MIC (Escherichia coli [20]) [µg/mL] | MIC (Escherichia coli [21]) [µg/mL] | MIC (Escherichia coli [22]) [µg/mL] | MIC (Escherichia coli [23]) [µg/mL] | MIC (Escherichia coli [24]) [µg/mL] | MIC (Escherichia coli [25]) [µg/mL] | MIC (Escherichia coli [26]) [µg/mL] | also measured
O=C(Cc1cccs1)N[C@@H]1C(=O)N2C(C(=O)[O-])=C(C[n+]3ccccc3)CS[C@H]12 | – | – | – | – | – | – | – | – | – | – | – | – | – | – | Km [1]: 630 µM; kcat [1]: 228 s⁻¹; Km [2]: 330 µM; kcat [2]: 196 s⁻¹; Km [3]: 420 µM; kcat [3]: 481 s⁻¹; kcat/Km [4]: 360000 M⁻¹ s⁻¹; kcat/Km [5]: 330000 M⁻¹ s⁻¹; kcat/Km [6]: 250000 M⁻¹ s⁻¹; kcat/Km [7]: 595000 M⁻¹ s⁻¹; kcat/Km [8]: 3.3e+06 M⁻¹ s⁻¹; kcat/Km [9]: 1.14e+06 M⁻¹ s⁻¹; Km [10]: 420 µM; kcat [10]: 140 s⁻¹; Km [11]: 950 µM; kcat [11]: 240 s⁻¹; Km [12]: 125 µM; kcat [12]: 412 s⁻¹
CO/N=C(\C(=O)N[C@@H]1C(=O)N2C(C(=O)[O-])=C(C[N+]3(C)CCCC3)CS[C@H]12)c1csc(N)n1 [CEFEPIME] | 1 (≈ 2.08 µM) | 1 (≈ 2.08 µM) | 1 (≈ 2.08 µM) | 4 (≈ 8.32 µM) | 8 (≈ 16.6 µM) | 2 (≈ 4.16 µM) | 4 (≈ 8.32 µM) | 0.06 (≈ 0.125 µM) | 0.125 (≈ 0.26 µM) | 0.064 (≈ 0.133 µM) | 0.25 (≈ 0.52 µM) | 0.06 (≈ 0.125 µM) | – | – | –
CO/N=C(\C(=O)N[C@@H]1C(=O)N2C(C(=O)O)=C(COC(C)=O)CS[C@H]12)c1csc(N)n1 [CEFOTAXIME] | 128 (≈ 281 µM) | 4 (≈ 8.78 µM) | 4 (≈ 8.78 µM) | 4 (≈ 8.78 µM) | 32 (≈ 70.3 µM) | 128 (≈ 281 µM) | 64 (≈ 141 µM) | 0.5 (≈ 1.1 µM) | 1 (≈ 2.2 µM) | 8 (≈ 17.6 µM) | 64 (≈ 141 µM) | 0.06 (≈ 0.132 µM) | 256 (≈ 562 µM) | 16 (≈ 35.1 µM) | –
CO[C@@]1(NC(=O)Cc2cccs2)C(=O)N2C(C(=O)O)=C(COC(N)=O)CS[C@@H]21 [CEFOXITIN] | 128 (≈ 299 µM) | 256 (≈ 599 µM) | 512 (≈ 1200 µM) | 256 (≈ 599 µM) | > 512 | > 512 | > 512 | 128 (≈ 299 µM) | 2 (≈ 4.68 µM) | 32 (≈ 74.9 µM) | 512 (≈ 1200 µM) | 2 (≈ 4.68 µM) | > 512 | 512 (≈ 1200 µM) | –
CC(C)(O/N=C(\C(=O)N[C@@H]1C(=O)N2C(C(=O)[O-])=C(C[n+]3ccccc3)CS[C@H]12)c1csc(N)n1)C(=O)O [CEFTAZIDIME] | 256 (≈ 468 µM) | 4 (≈ 7.32 µM) | 8 (≈ 14.6 µM) | 16 (≈ 29.3 µM) | 512 (≈ 937 µM) | 256 (≈ 468 µM) | > 512 | 1 (≈ 1.83 µM) | 8 (≈ 14.6 µM) | 64 (≈ 117 µM) | 128 (≈ 234 µM) | 0.06 (≈ 0.11 µM) | > 512 | 64 (≈ 117 µM) | –
CO/N=C(\C(=O)N[C@@H]1C(=O)N2C(C(=O)O)=C(COC(N)=O)CS[C@H]12)c1ccco1 [CEFUROXIME] | 128 (≈ 302 µM) | 32 (≈ 75.4 µM) | 512 (≈ 1210 µM) | 128 (≈ 302 µM) | > 512 | > 512 | > 512 | 128 (≈ 302 µM) | 1 (≈ 2.36 µM) | 128 (≈ 302 µM) | 512 (≈ 1210 µM) | 1 (≈ 2.36 µM) | > 512 | 256 (≈ 603 µM) | –
C[C@@H](O)[C@H]1C(=O)N2C(C(=O)O)=C(S[C@@H]3CN[C@H](C(=O)Nc4cccc(C(=O)O)c4)C3)[C@H](C)[C@H]12 [ERTAPENEM] | 0.064 (≈ 0.135 µM) | 1 (≈ 2.1 µM) | 2 (≈ 4.21 µM) | 2 (≈ 4.21 µM) | 4 (≈ 8.41 µM) | 16 (≈ 33.6 µM) | 256 (≈ 538 µM) | 0.064 (≈ 0.135 µM) | 0.006 (≈ 0.0126 µM) | 0.012 (≈ 0.0252 µM) | 0.016 (≈ 0.0336 µM) | 0.006 (≈ 0.0126 µM) | 256 (≈ 538 µM) | 0.032 (≈ 0.0673 µM) | –
C[C@@H](O)[C@H]1C(=O)N2C(C(=O)O)=C(SCCNC=N)C[C@H]12 [IMIPENEM ANHYDROUS] | 0.5 (≈ 1.67 µM) | – | 0.5 (≈ 1.67 µM) | 0.5 (≈ 1.67 µM) | 0.5 (≈ 1.67 µM) | 2 (≈ 6.68 µM) | 16 (≈ 53.4 µM) | 0.125 (≈ 0.418 µM) | – | – | – | – | 32 (≈ 107 µM) | 0.25 (≈ 0.835 µM) | Km [1]: 35 µM; kcat [1]: 0.01 s⁻¹; kcat [2]: < 0.001 s⁻¹; Km [3]: 3 µM; kcat [3]: 0.02 s⁻¹; kcat/Km [4]: 300 M⁻¹ s⁻¹; kcat/Km [6]: 2000 M⁻¹ s⁻¹; kcat/Km [8]: 40000 M⁻¹ s⁻¹; kcat/Km [9]: 7000 M⁻¹ s⁻¹; kcat [10]: < 0.001 s⁻¹; Km [11]: 35 µM; kcat [11]: 0.08 s⁻¹; Km [12]: 1 µM; kcat [12]: 0.04 s⁻¹
C[C@@H](O)[C@H]1C(=O)N2C(C(=O)O)=C(S[C@@H]3CN[C@H](C(=O)N(C)C)C3)[C@H](C)[C@H]12 [MEROPENEM] | 0.064 (≈ 0.167 µM) | 0.032 (≈ 0.0834 µM) | 0.032 (≈ 0.0834 µM) | 0.5 (≈ 1.3 µM) | 0.75 (≈ 1.96 µM) | 1 (≈ 2.61 µM) | 4 (≈ 10.4 µM) | 0.032 (≈ 0.0834 µM) | 0.032 (≈ 0.0834 µM) | 0.032 (≈ 0.0834 µM) | 0.032 (≈ 0.0834 µM) | 0.032 (≈ 0.0834 µM) | 8 (≈ 20.9 µM) | 0.125 (≈ 0.326 µM) | –
